Test results: publication PMC11571122 (RSC Advances, 2024)

Key:
[1] = molecular target: human Gal-1 (Homo sapiens, UniProt P09382); assay: Fluorescence spectroscopy binding constant, Gal-1; conditions: for Gal-1 Ka: fluorescence, modified Stern–Volmer plot, 25 mM Tris-HCl pH 8
Method in brief: (§1)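 Human Gal-1 was cloned into pET-28a(+), expressed in E. coli BL21(DE3) and purified by Ni2+-NTA. Gal-3 and LdPase were produced similarly. Buffers: Gal-1 and Gal-3 in 25 mM Tris-HCl pH 8; LdPase in sodium phosphate pH 7. Intrinsic emission was scanned 300–400 nm (excitation 280 nm, 100 nm min−1) across ligand concentrations. Ka came from a modified Stern–Volmer plot of the log quenching term (F0 = no ligand, F = with ligand) versus log ligand concentration.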

[2] = test system: Gal-1; assay: Gal-1 ELISA enzymatic assay; format: cell-based, human; conditions: 20 μM, 24 h, HCT-116 cells
Method in brief: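 HCT-116 cells were treated with test compound at 20 μM for 24 h, and the secreted-protein supernatant was collected. Equal amounts were diluted 2-fold in calibrator diluent and incubated 2 h at room temperature with shaking on human Gal-1 ELISA plates (commercial kit, manufacturer's protocol), then washed. HRP-conjugated Gal-1 polyclonal antibody was added for 2 h, then substrate for 30 min, then stop solution. Absorbance was read at 450 nm.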

[3] = molecular target: human Gal-3 (Homo sapiens, UniProt P17931); assay: Fluorescence spectroscopy binding constant, Gal-3; conditions: for binding to Gal-3 compared to Gal-1: fluorescence spectroscopy; for Gal-3 Ka: fluorescence, 25 mM Tris-HCl pH 8
human Gal-3, sequence (P17931 whole entry): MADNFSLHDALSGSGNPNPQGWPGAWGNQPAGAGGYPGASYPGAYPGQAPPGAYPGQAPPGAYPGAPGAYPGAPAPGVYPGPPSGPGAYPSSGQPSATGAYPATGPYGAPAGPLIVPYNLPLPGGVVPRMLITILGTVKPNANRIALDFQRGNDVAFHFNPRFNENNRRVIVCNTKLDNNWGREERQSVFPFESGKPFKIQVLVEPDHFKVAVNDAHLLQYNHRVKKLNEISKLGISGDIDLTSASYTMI
Method in brief: as §1

[4] = test system: Leishmania donovani phosphatase (LdPase); assay: Fluorescence spectroscopy binding, LdPase
Method in brief: as §1

human Gal-1, sequence (P09382 whole entry): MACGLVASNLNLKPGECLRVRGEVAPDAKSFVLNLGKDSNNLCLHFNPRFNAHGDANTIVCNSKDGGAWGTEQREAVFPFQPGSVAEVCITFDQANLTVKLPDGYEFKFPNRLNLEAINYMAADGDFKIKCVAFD

| Substance | Gal-1 Ka [1] | binding to Gal-3 compared to Gal-1 [3] | Gal-3 Ka [3] | binding to LdPase [4] | Gal-1 binding constant (Ka) ([1]; fluorescence spectroscopy) | % Inhibition (EA) [2] |
| --- | --- | --- | --- | --- | --- | --- |
| 2-(4-Methylpiperidin-1-yl)-N-(5-(2-oxo-2H-chromen-3-yl)thiazol-2-yl)acetamide [Compound 10i] | – | – | – | – | – | <10% |
| 2-(4-Ethylpiperazin-1-yl)-N-(5-(2-oxo-2H-chromen-3-yl)thiazol-2-yl)acetamide [Compound 10b] | 2.1 10^4 M^−1 | – | – | – | – | – |
| 2-(4-(4-Nitrophenyl)piperazin-1-yl)-N-(5-(2-oxo-2H-chromen-3-yl)thiazol-2-yl)acetamide [Compound 10h] | – | – | – | – | – | <10% |
| N-(5-(2-Oxo-2H-chromen-3-yl)thiazol-2-yl)-2-(piperazin-1-yl)acetamide [Compound 10a] | 8.8 10^4 M^−1 | – | – | – | – | 58.19 ± 1.12% |

Further lines, with some results ahead:

| Gal-1 Ka [1] | binding to Gal-3 compared to Gal-1 [3] | Gal-3 Ka [3] | binding to LdPase [4] | Gal-1 binding constant (Ka) ([1]; fluorescence spectroscopy) | Substance | % Inhibition (EA) [2] |
| --- | --- | --- | --- | --- | --- | --- |
| 4.1 10^4 M^−1 | – | – | – | – | 2-(4-(2-Hydroxyethyl)piperazin-1-yl)-N-(5-(2-oxo-2H-chromen-3-yl)thiazol-2-yl)acetamide [Compound 10c] | – |
| 6.5 10^4 M^−1 | – | – | – | – | 2-(2,6-Dimethylmorpholino)-N-(5-(2-oxo-2H-chromen-3-yl)thiazol-2-yl)acetamide [Compound 10e] | – |
| 9.3 10^4 M^−1 | significantly lower binding | 1.1 10^−6 M^−1 | no detectable binding | – | N-(5-(2-Oxo-2H-chromen-3-yl)thiazol-2-yl)-2-(4-(pyridin-2-yl)piperazin-1-yl)acetamide [Compound 10f] | 80.57 ± 1.77% |
| 9.8 10^4 M^−1 | significantly lower binding | 1.0 10^−6 M^−1 | no detectable binding | 98000 M⁻¹ | 2-(4-(2-Methoxyphenyl)piperazin-1-yl)-N-(5-(2-oxo-2H-chromen-3-yl)thiazol-2-yl)acetamide [Compound 10g] | 58.19 ± 3.28% |
| 6.6 10^4 M^−1 | – | – | – | – | N-(5-(2-Oxo-2H-chromen-3-yl)thiazol-2-yl)-2-(4-phenylpiperazin-1-yl)acetamide [Compound 10d] | 56.73 ± 2.13% |
